From ChEMBL document CHEMBL1137638, “TEM-158 (CMT-9), a new member of the CMT-type extended-spectrum beta-lactamases” (Antimicrob Agents Chemother, 2007)
Activity calls are given as the source filed them. The calls are words filed in the database; no cut-off is given here.

What was measured:
Escherichia coli [1] = assay: Antibacterial activity against Escherichia coli BER1 producing beta-lactamase TEM-158; assay type: functional, organism-based
Escherichia coli [2] = assay: Antibacterial activity against Escherichia coli BER1 producing TEM-158 by microdilution method; assay type: functional, organism-based
Escherichia coli [3] = assay: Ratio of Kcat/Km for Escherichia coli DH5alpha beta-lactamase TEM-12 to Kcat/Km for Escherichia coli DH5alpha beta-lactamase TEM-158
Summary of the method: (§1)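 Each beta-lactamase was purified to homogeneity. Kinetic constants (kcat, Km) for beta-lactam substrates, including penicillins, were determined by computerized microacidimetry.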

Escherichia coli [4] = assay: Activity of Escherichia coli DH5alpha beta-lactamase TEM-12 by microacidimetric method; summary of the method: as §1
Escherichia coli [5] = assay: Ratio of Kcat to Km for Escherichia coli DH5alpha beta-lactamase TEM-12; parameters: unit not given here; summary of the method: as §1
Escherichia coli [6] = assay: Activity of Escherichia coli CF0042 beta-lactamase TEM-35 by microacidimetric method; summary of the method: as §1
Escherichia coli [7] = assay: Ratio of Kcat to Km for Escherichia coli CF0042 beta-lactamase TEM-35; parameters: unit not given here; summary of the method: as §1
Escherichia coli [8] = assay: Ratio of Kcat/Km for Escherichia coli DH5alpha beta-lactamase TEM-35 to Kcat/Km for Escherichia coli DH5alpha beta-lactamase TEM-158; summary of the method: as §1
Escherichia coli [9] = assay: Ratio of Kcat/Km for Escherichia coli DH5alpha beta-lactamase TEM-1 to Kcat/Km for Escherichia coli DH5alpha beta-lactamase TEM-158; summary of the method: as §1
[10] = system: Escherichia coli str. K-12 substr. DH10B

Compound | Activity (Escherichia coli [1]) | Activity (Escherichia coli [2]) | Ratio (Escherichia coli [3]) | Km (Escherichia coli [4]) [µM] | kcat (Escherichia coli [4]) [s⁻¹] | kcat/Km (Escherichia coli [5]) | Km (Escherichia coli [6]) [µM] | kcat (Escherichia coli [6]) [s⁻¹] | kcat/Km (Escherichia coli [7]) | Ratio (Escherichia coli [8]) | Ratio (Escherichia coli [9]) | kcat [10] [s⁻¹]
C[C@@H](O)[C@H]1C(=O)N2C(C(=O)O)=C(SCCNC=N)C[C@H]12 | inactive | inactive | 4 |  |  |  |  |  |  |  |  | 
CC1(C)S[C@@H]2[C@H](NC(=O)[C@H](N)c3ccc(O)cc3)C(=O)N2[C@H]1C(=O)O | inactive | inactive | 4 | 7.5 | 60 | 8 | 245 | 900 | 8.5 | 8 | 8 | 
CC(C)(O/N=C(\C(=O)N[C@@H]1C(=O)N2C(C(=O)[O-])=C(C[n+]3ccccc3)CS[C@H]12)c1csc(N)n1)C(=O)O | inactive | inactive | 4 | 254 | 11.1 | 0.04 |  | < 0.1 |  |  |  | 16
CC(=O)OCC1=C(C(=O)O)N2C(=O)[C@@H](NC(=O)Cc3cccs3)[C@H]2SC1 | inactive | inactive | 4 | 327 | 46 | 0.02 | 1200 | 52 | 0.04 |  |  | 
C[C@H]1[C@H](NC(=O)/C(=N\OC(C)(C)C(=O)O)c2csc(N)n2)C(=O)N1S(=O)(=O)O | inactive | inactive | 4 | 247 | 2 | 0.008 |  | < 0.1 |  |  |  | 
CC1(C)S[C@@H]2[C@H](NC(=O)Cc3ccccc3)C(=O)N2[C@H]1C(=O)O |  |  | 8 | 7 | 80 | 11 | 140 | 1050 | 7.5 | 8 | 8 | 
CO[C@@]1(NC(=O)Cc2cccs2)C(=O)N2C(C(=O)O)=C(COC(N)=O)CS[C@@H]21 | inactive | inactive | 4 |  |  |  |  |  |  |  |  | 
CC1(C)S[C@@H]2[C@H](NC(=O)[C@H](C(=O)O)c3ccsc3)C(=O)N2[C@H]1C(=O)O | inactive | inactive | 8 | 12 | 19 | 1.6 | 320 | 125 | 0.4 | 8 | 8 | 
CO/N=C(\C(=O)N[C@@H]1C(=O)N2C(C(=O)O)=C(COC(C)=O)CS[C@H]12)c1csc(N)n1 | inactive | inactive | 4 | 320 | 10.6 | 0.03 |  | < 0.1 |  |  |  | 
CCN1CCN(C(=O)N[C@@H](C(=O)N[C@@H]2C(=O)N3[C@@H]2SC(C)(C)[C@@H]3C(=O)O)c2ccccc2)C(=O)C1=O | inactive | inactive | 8 | 15 | 89 | 6 | 320 | 945 | 2.9 | 8 | 8 | 
CO/N=C(\C(=O)N[C@@H]1C(=O)N2C(C(=O)[O-])=C(C[N+]3(C)CCCC3)CS[C@H]12)c1csc(N)n1 | inactive | inactive | 4 |  |  |  |  |  |  |  |  | 
CO/N=C(\C(=O)N[C@@H]1C(=O)N2C(C(=O)O)=C(COC(N)=O)CS[C@H]12)c1ccco1 | inactive | inactive | 4 |  |  |  |  |  |  |  |  | 
